Measured values reported in ChEMBL document CHEMBL4311941, “Development of Multifunctional Histone Deacetylase 6 Degraders with Potent Antimyeloma Activity” (J Med Chem, 2019).
Activity calls are given as the source filed them. The rule behind the calls is not given here.

How the values were obtained:
[1] = target: T1, Histone deacetylase 8 (Homo sapiens, UniProt Q9BY41); test: Inhibition of human N-terminal tagged human HDAC8 expressed in HEK293T/17 using Boc-[TFA-Lys]-AMC as substrate preincubated for 10 mins followed by substrate addition and measured after 60 mins by fluorescence assay
T1 sequence (Q9BY41 whole entry): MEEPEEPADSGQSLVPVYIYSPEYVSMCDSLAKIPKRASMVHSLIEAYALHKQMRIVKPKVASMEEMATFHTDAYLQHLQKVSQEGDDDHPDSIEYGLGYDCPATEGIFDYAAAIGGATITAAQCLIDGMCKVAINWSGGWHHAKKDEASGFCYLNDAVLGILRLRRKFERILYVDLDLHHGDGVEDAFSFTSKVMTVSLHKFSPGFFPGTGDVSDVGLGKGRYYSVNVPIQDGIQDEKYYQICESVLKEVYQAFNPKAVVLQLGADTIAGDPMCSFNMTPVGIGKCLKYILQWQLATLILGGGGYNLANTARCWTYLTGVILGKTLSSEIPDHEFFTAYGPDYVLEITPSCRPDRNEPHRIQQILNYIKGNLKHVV

[2] = target: T2, Histone deacetylase 11 (Homo sapiens, UniProt Q96DB2); test: Inhibition of human N-terminal tagged human HDAC11 expressed in HEK293T/17 using Boc-[TFA-Lys]-AMC as substrate preincubated for 10 mins followed by substrate addition and measured after 60 mins by fluorescence assay
T2 sequence (Q96DB2 whole entry): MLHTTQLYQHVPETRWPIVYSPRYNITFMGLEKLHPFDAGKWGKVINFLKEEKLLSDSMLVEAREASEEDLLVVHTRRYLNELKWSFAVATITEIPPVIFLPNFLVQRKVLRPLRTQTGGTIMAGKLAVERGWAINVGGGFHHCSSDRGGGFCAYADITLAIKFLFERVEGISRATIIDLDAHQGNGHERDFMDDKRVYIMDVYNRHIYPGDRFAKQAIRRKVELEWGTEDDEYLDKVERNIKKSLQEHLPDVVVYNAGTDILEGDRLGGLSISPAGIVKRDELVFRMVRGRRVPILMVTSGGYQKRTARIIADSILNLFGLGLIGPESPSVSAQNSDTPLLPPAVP

[3] = target: T3, Protein cereblon/Protein deacetylase HDAC6 (Homo sapiens, UniProt Q9UBN7+Q96SW2); test: Protac activity at CRBN/HDAC6 in human MM1S cells assessed as HDAC6 degradation at 100 nM measured after 6 hrs in presence of HDAC6 inhibitor Next-A by Western blot analysis; assay type: cell-based
T3 sequence (Q96SW2 whole entry, looked up): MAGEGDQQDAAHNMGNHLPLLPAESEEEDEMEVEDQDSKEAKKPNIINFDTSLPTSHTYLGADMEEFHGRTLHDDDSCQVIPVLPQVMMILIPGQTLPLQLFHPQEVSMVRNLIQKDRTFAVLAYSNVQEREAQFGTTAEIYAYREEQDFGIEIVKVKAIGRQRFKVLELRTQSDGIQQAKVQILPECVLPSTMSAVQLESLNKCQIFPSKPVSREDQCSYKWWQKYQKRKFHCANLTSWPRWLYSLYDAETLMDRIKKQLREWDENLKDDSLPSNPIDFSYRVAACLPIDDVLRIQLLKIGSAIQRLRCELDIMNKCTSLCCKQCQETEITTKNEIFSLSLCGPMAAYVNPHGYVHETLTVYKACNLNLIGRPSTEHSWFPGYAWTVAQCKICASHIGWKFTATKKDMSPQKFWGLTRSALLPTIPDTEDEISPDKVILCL
T3 sequence (Q9UBN7 whole entry, looked up): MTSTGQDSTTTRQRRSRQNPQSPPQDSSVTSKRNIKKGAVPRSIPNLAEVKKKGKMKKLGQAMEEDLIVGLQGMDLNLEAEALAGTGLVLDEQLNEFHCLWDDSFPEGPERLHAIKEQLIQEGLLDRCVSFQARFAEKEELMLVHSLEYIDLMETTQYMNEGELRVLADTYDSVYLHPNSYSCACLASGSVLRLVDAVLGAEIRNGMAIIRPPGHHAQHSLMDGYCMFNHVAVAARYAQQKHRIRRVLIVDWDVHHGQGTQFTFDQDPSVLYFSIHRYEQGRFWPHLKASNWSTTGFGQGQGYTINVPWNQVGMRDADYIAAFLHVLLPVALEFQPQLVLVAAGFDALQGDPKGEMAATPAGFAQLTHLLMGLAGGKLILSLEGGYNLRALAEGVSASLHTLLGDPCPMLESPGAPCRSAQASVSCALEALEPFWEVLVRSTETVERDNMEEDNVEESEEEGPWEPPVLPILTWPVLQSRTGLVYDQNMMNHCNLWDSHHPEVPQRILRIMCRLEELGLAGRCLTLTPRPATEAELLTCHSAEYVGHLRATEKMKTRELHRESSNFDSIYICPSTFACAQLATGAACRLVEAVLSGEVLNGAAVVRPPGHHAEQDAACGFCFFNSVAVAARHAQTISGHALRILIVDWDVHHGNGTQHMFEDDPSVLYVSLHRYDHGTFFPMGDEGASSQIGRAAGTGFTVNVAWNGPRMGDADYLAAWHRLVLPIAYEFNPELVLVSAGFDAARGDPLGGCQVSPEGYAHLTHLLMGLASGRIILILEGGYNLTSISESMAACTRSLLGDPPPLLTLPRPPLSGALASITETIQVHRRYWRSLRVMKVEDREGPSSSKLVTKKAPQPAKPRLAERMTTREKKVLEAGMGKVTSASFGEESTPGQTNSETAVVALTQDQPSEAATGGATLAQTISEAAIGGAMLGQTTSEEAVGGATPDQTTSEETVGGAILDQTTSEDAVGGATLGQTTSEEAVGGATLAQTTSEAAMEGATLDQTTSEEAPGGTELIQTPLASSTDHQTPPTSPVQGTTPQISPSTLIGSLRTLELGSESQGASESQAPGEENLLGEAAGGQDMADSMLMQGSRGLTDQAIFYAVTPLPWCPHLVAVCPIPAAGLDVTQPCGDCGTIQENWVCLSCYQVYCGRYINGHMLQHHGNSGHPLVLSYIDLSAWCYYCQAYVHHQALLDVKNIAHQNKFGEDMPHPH

[4] = target: Cereblon/Ikaros (Homo sapiens) (UniProt Q96SW2+Q13422); test: Protac activity at CRBN/IKZF1 in human MM1S cells assessed as IKZF1 degradation at 100 nM measured after 6 hrs by Western blot analysis; assay type: cell-based
[5] = system: MM1.S; test: Effect on IKZF3 mRNA expression in human MM1S cells at 100 nM measured after 6 hrs by SYBR green dye-based qRT-PCR analysis; assay type: functional, cell-based
Procedure, shortened: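 After treatment, MM1S cells washed twice with cold PBS. Total RNA extracted and normalized, then reverse-transcribed. 10 ng cDNA amplified with SYBR Green: 50 °C 2 min, 95 °C 2 min, then 40 cycles of 95 °C 1 s / 60 °C 30 s, followed by a melt curve. Expression calculated by the 2−ΔΔCt method.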

[6] = target: Protein cereblon/Zinc finger protein Aiolos (Homo sapiens) (UniProt Q96SW2+Q9UKT9); test: Protac activity at CRBN/IKZF3 in human MM1S cells assessed as IKZF3 degradation at 100 nM measured after 6 hrs in presence of NAE inhibitor MLN 4924 by Western blot analysis; assay type: cell-based
Protein cereblon/Zinc finger protein Aiolos (Homo sapiens), sequence (Q96SW2 whole entry, looked up): as the sequence (Q96SW2 whole entry, looked up) above
Protein cereblon/Zinc finger protein Aiolos (Homo sapiens), sequence (Q9UKT9 whole entry, looked up): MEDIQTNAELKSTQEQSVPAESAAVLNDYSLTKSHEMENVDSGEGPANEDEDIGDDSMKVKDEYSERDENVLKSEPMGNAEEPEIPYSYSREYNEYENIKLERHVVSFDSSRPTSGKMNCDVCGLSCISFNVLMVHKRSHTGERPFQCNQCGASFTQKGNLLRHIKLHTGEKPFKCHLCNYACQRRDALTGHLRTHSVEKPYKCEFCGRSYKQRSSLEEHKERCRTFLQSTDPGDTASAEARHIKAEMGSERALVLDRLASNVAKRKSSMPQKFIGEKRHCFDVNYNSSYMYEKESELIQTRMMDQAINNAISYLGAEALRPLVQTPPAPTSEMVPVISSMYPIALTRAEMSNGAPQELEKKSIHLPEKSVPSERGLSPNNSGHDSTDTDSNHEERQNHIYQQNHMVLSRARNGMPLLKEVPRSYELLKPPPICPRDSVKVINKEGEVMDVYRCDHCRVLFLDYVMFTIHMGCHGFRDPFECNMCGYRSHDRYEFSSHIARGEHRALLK
Procedure, shortened: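 MM1S cells seeded at 1 × 10^6 per well overnight. Pretreated 1 h with pomalidomide, Next-A, MLN 4924 or DMSO, then given 100 nM degrader or DMSO for 6 h. Lysed in RIPA with protease inhibitors, 10−40 μg protein run on SDS-PAGE and transferred to PVDF. Blots probed for IKZF1/IKZF3, detected by ECL and quantified by densitometry.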

[7] = system: MM1.S; test: Induction of apoptosis in human MM1S cells assessed as cleavage of PARP measured after 48 hrs by Western blot analysis; assay type: functional, cell-based
[8] = target: T3, Protein cereblon/Protein deacetylase HDAC6; test: Protac activity at CRBN/HDAC6 in human MM1S cells assessed as HDAC6 degradation at 100 nM measured after 1 to 4 hrs by Western blot analysis; assay type: cell-based
[9] = target: T3, Protein cereblon/Protein deacetylase HDAC6; test: Protac activity at CRBN/HDAC6 in human MM1S cells assessed as HDAC6 degradation at 100 nM measured after 6 hrs in presence of NAE inhibitor MLN 4924 by Western blot analysis; assay type: cell-based
[10] = target: T4, Histone deacetylase 7 (Homo sapiens, UniProt Q8WUI4); test: Inhibition of human N-terminal tagged human HDAC7 expressed in HEK293T/17 using Boc-[TFA-Lys]-AMC as substrate preincubated for 10 mins followed by substrate addition and measured after 60 mins by fluorescence assay
T4 sequence (Q8WUI4 whole entry): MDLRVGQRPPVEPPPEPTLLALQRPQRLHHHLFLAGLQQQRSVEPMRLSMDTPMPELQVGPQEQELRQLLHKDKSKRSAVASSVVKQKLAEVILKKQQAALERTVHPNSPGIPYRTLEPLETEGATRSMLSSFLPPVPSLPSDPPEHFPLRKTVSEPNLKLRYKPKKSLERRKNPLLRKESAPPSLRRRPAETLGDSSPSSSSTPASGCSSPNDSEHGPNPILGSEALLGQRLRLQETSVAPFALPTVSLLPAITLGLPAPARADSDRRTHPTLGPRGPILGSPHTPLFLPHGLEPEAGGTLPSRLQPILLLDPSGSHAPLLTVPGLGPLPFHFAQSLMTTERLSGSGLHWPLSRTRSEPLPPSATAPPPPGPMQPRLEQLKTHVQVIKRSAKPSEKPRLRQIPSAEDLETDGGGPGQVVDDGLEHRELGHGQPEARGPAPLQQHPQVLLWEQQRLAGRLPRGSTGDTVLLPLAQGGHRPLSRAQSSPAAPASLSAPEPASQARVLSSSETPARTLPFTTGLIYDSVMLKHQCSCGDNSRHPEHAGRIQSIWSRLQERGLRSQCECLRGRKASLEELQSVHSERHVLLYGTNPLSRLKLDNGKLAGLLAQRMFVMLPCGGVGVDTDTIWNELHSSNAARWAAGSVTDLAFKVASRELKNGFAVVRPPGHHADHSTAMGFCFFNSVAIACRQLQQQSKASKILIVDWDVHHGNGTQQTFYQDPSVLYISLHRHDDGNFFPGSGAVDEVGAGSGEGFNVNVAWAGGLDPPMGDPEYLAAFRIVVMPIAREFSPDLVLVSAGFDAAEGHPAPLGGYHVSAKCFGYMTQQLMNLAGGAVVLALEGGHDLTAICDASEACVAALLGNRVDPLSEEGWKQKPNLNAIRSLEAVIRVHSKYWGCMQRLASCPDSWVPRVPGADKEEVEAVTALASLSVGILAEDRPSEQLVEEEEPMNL

[11] = system: MM1.S; test: Induction of apoptosis in human MM1S cells assessed as cleavage of casapse3 measured after 48 hrs by Western blot analysis; assay type: functional, cell-based
[12] = target: T3, Protein cereblon/Protein deacetylase HDAC6; test: Protac activity at CRBN/HDAC6 in human MM1S cells assessed as induction of alpha tubulin acetylation at 100 nM measured after 6 hrs in presence of proteasome inhibitor bortezomib by Western blot analysis; assay type: cell-based

`CCCCN(Cc1ccc(C(=O)NO)cc1)C(=O)Nc1ccc(OCCCCCn2cc(CNc3cccc4c3C(=O)N(C3CCC(=O)NC3=O)C4=O)nn2)cc1` (configuration not stated) was tested, and the IC50 [1] was 0.3 to 30 µM, the IC50 [2] was 0.3 to 30 µM and the Activity [3] was “inactive”. For the same compound, the Activity [4] was “Active”, the Activity [5] was “Active” and the Activity [6] was “inactive”. The Activity [7] was “Dose-dependent effect”, the Activity [8] was “Dose-dependent effect” and the Activity [9] was “inactive”. The IC50 [10] was 0.3 to 30 µM, the Activity [11] was “Dose-dependent effect” and the Activity [12] was “inactive”.
